Active and inactive are the calls of the source. The rule behind the calls is not given here.
How the values were obtained:
Rattus norvegicus [1] = organism: Rattus norvegicus; assay: Stereotyped behavior in Sprague-Dawley rat pretreated with nialamide assessed as sniffing behavior at 50 µg, bilateral intrastriatal
Rattus norvegicus [2] = assay: Circling behavior in sc dosed Sprague-Dawley rat with unilateral 6-OHDA lesion of nigrostriatal pathway assessed as number of revolutions performed per min; type: functional, organism-based
How it was run: (§1)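 Unilateral lesion made with 6-OHDA, 4 µl of 2 µg/µl at 1 µl/min, into medial forebrain bundle area of lateral hypothalamus. Rats tested 7-21 days later. Drug given sc in distilled water with 0.1% sodium metabisulfite. Contralateral circling counted as revolutions per minute. Mean of at least five rats.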

Rattus norvegicus [3] = organism: Rattus norvegicus; assay: Stereotyped behavior in Sprague-Dawley rat with unilateral 6-OHDA lesion of nigrostriatal pathway assessed as continuous biting; type: functional, organism-based
Rattus norvegicus [4] = assay: Behavioral responses in Sprague-Dawley rat with unilateral 6-OHDA lesion of nigrostriatal pathway assessed as bilateral response at 6.25 to 25 […] into caudate-putamen; type: functional, organism-based
How it was run: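 Guide cannulae implanted chronically; rats used 10-14 days after surgery. Nialamide 100 mg/kg ip given 2 h before injection. Drug dissolved in nitrogen-bubbled distilled water and injected bilaterally into caudate-putamen through injection units 1.5 mm below guide tips. Photocell counts per 5-min period recorded every 10 min up to 7 h. Biting and sniffing scored on intensity scales. Six to twelve rats per dose.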

Rattus norvegicus [5] = assay: Stereotyped behavior in Sprague-Dawley rat with unilateral 6-OHDA lesion of nigrostriatal pathway assessed as biting behavior at 6.25 to 50 […] into nucleus accumbens; type: functional, organism-based
How it was run: (§2)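 Nialamide 100 mg/kg ip was given 2 h beforehand. Drug was dissolved in nitrogen-bubbled water and injected bilaterally through chronic guide cannulae 10-14 days after surgery. Injection units extended 1.5 mm (caudate-putamen) or 2.5 mm (nucleus accumbens) below the guides. Biting and sniffing were scored in photocell boxes, and hyperactivity was counted as beam interruptions per 5 min, recorded every 10 min for up to 7 h. Six to twelve rats were used per dose.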

Rattus norvegicus [6] = organism: Rattus norvegicus; assay: Behavioral responses in Sprague-Dawley rat pretreated with nialamide assessed as hyperactivity response at 6.25 to 25 µg direct injection into caudate-putamen
Rattus norvegicus [7] = assay: Antagonism of dopamine-induced hyperactivity in Sprague-Dawley rat with unilateral 6-OHDA lesion of nigrostriatal pathway at 0.1 to 1 mg/kg, sc after 2.5 hrs treated bilateral injection of 50 ug of dopamine into the nucleus accumbens; type: functional, organism-based
How it was run: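 Rats received nialamide 100 mg/kg ip, then 2 h later 50 µg dopamine bilaterally into the nucleus accumbens. At 2.5 h, at peak hyperactivity, test drug was given sc in water with 0.1% sodium metabisulfite. Locomotion was measured as photocell beam interruptions per 5 min. Five to eight rats were used per dose.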

Rattus norvegicus [8] = assay: Stereotyped behavior in Sprague-Dawley rat with unilateral 6-OHDA lesion of nigrostriatal pathway assessed as sniffing behavior at 6.25 to 50 […] into nucleus accumbens; type: functional, organism-based
How it was run: as §2

Rattus norvegicus [9] = assay: Stereotyped behavior in sc dosed Sprague-Dawley rat with unilateral 6-OHDA lesion of nigrostriatal pathway assessed as sniffing and repetitive head and limb movements; type: functional, organism-based
Rattus norvegicus [10] = assay: Antagonism of dopamine-induced hyperactivity in sc dosed Sprague-Dawley rat with unilateral 6-OHDA lesion of nigrostriatal pathway after 2.5 hrs treated bilateral injection of 50 ug of dopamine into the nucleus accumbens; type: functional, organism-based
How it was run: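 Rats pretreated with nialamide 100 mg/kg ip; 2 h later, 50 µg dopamine bilaterally into nucleus accumbens. At 2.5 h, at peak hyperactivity, test drug given sc in distilled water with 0.1% sodium metabisulfite. Activity read as photocell beam interruptions per 5-min period. Five to eight rats per dose.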

Rattus norvegicus [11] = assay: Stereotyped behavior in Sprague-Dawley rat with unilateral 6-OHDA lesion of nigrostriatal pathway assessed as biting behavior at 25 to 50 […] into caudate-putamen; type: functional, organism-based
How it was run: as §2

Rattus norvegicus [12] = assay: Stereotyped behavior in Sprague-Dawley rat with unilateral 6-OHDA lesion of nigrostriatal pathway assessed as continuous biting at 2 mg/kg, sc; type: functional, organism-based; design: dose 2 mg/kg
Rattus norvegicus [13] = assay: Stereotyped behavior in Sprague-Dawley rat with unilateral 6-OHDA lesion of nigrostriatal pathway assessed as maximal sniffing and repetitive head and limb movements at 0.5 mg/kg, sc; type: functional, organism-based; design: dose 0.5 mg/kg
Rattus norvegicus [14] = assay: Behavioral responses in Sprague-Dawley rat with unilateral 6-OHDA lesion of nigrostriatal pathway assessed as hyperactivity response at 6.25 to 50 […] direct injection into nucleus accumbens; type: functional, organism-based
How it was run: as §2

Rattus norvegicus [15] = organism: Rattus norvegicus; assay: Stereotyped behavior in Sprague-Dawley rat pretreated with nialamide assessed as hyperactivity behavior at 3.125 to 25 µg, bilateral intrastriatal
Rattus norvegicus [16] = assay: Stereotyped behavior in Sprague-Dawley rat with unilateral 6-OHDA lesion of nigrostriatal pathway assessed as continuous biting up to 4 mg/kg, sc; type: functional, organism-based; design: dose 4 mg/kg
Rattus norvegicus [17] = organism: Rattus norvegicus; assay: Stereotyped behavior in Sprague-Dawley rat pretreated with nialamide assessed as sniffing behavior at 3.125 to 25 µg, bilateral intrastriatal
Rattus norvegicus [18] = organism: Rattus norvegicus; assay: Stereotyped behavior in Sprague-Dawley rat pretreated with nialamide assessed as biting behavior at 3.125 to 25 µg, bilateral intrastriatal
Rattus norvegicus [19] = assay: Behavioral responses in Sprague-Dawley rat with unilateral 6-OHDA lesion of nigrostriatal pathway assessed as hyperactivity response at 3.125 to 25 […] into nucleus accumbens; type: functional, organism-based
How it was run: (§3)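 Guide cannulae implanted chronically; rats used 10-14 days after surgery. Nialamide 100 mg/kg ip given 2 h before injection. Drug in nitrogen-bubbled distilled water injected bilaterally into nucleus accumbens through units 2.5 mm below guide tips. Hyperactivity counted as photocell interruptions per 5-min period, recorded every 10 min up to 7 h. Biting and sniffing scored on intensity scales. Six to twelve rats per dose.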

Rattus norvegicus [20] = assay: Circling behavior in Sprague-Dawley rat with unilateral 6-OHDA lesion of nigrostriatal pathway assessed as number of revolutions performed per min at 0.5 to 2 mg/kg, sc; type: functional, organism-based
How it was run: as §1

Rattus norvegicus [21] = organism: Rattus norvegicus; assay: Stereotyped behavior in Sprague-Dawley rat pretreated with nialamide assessed as bilateral behavior at 3.125 to 25 µg, bilateral intrastriatal
Rattus norvegicus [22] = assay: Stereotyped behavior in Sprague-Dawley rat with unilateral 6-OHDA lesion of nigrostriatal pathway assessed as sniffing and repetitive head and limb movements up to 4 mg/kg, sc; type: functional, organism-based; design: dose 4 mg/kg
Rattus norvegicus [23] = assay: Stereotyped behavior in Sprague-Dawley rat with unilateral 6-OHDA lesion of nigrostriatal pathway assessed as continuous biting at 0.5 to 4 mg/kg, sc; type: functional, organism-based
Rattus norvegicus [24] = assay: Circling behavior in Sprague-Dawley rat with unilateral 6-OHDA lesion of nigrostriatal pathway assessed as number of revolutions performed per min at 0.25 to 4 mg/kg, sc; type: functional, organism-based
How it was run: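 Unilateral lesion made by infusing 4 µl 6-OHDA at 1 µl/min into the medial forebrain bundle in the lateral hypothalamus. Rats were tested 7-21 days later with drug given sc in distilled water containing 0.1% sodium metabisulfite. Contralateral circling was counted as revolutions per min. Values are the mean of at least five rats.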

Rattus norvegicus [25] = assay: Stereotyped behavior in Sprague-Dawley rat with unilateral 6-OHDA lesion of nigrostriatal pathway assessed as maximal biting behavior at 25 […] into nucleus accumbens; type: functional, organism-based
How it was run: as §3

Rattus norvegicus [26] = assay: Stereotyped behavior in Sprague-Dawley rat with unilateral 6-OHDA lesion of nigrostriatal pathway assessed as biting behavior at 3.125 to 25 […] into nucleus accumbens; type: functional, organism-based
How it was run: as §3

Rattus norvegicus [27] = assay: Stereotyped behavior in Sprague-Dawley rat with unilateral 6-OHDA lesion of nigrostriatal pathway assessed as sniffing and repetitive head and limb movements at 0.0063 to 0.05 mg/kg, sc; type: functional, organism-based
Rattus norvegicus [28] = organism: Rattus norvegicus; assay: Stereotyped behavior in Sprague-Dawley rat pretreated with nialamide assessed as biting behavior at 25 µg, bilateral intrastriatal
Rattus norvegicus [29] = organism: Rattus norvegicus; assay: Stereotyped behavior in Sprague-Dawley rat pretreated with nialamide assessed as sniffing behavior at 25 µg, bilateral intrastriatal
Rattus norvegicus [30] = assay: Stereotyped behavior in Sprague-Dawley rat with unilateral 6-OHDA lesion of nigrostriatal pathway assessed as sniffing behavior at 25 […] into nucleus accumbens; type: functional, organism-based
How it was run: as §3

Rattus norvegicus [31] = assay: Stereotyped behavior in Sprague-Dawley rat with unilateral 6-OHDA lesion of nigrostriatal pathway assessed as continuous biting at 0.1 mg/kg, sc; type: functional, organism-based; design: dose 0.1 mg/kg
Rattus norvegicus [32] = organism: Rattus norvegicus; assay: Behavioral responses in Sprague-Dawley rat pretreated with nialamide assessed as hyperactivity response at 25 µg, bilateral intrastriatal

| SMILES | Activity (Rattus norvegicus [4]) | Activity (Rattus norvegicus [6]) | inhibition (Rattus norvegicus [7]) | Activity (Rattus norvegicus [15]) | Activity (Rattus norvegicus [17]) | Activity (Rattus norvegicus [18]) | Activity (Rattus norvegicus [19]) | Activity (Rattus norvegicus [21]) | Activity (Rattus norvegicus [22]) | Activity (Rattus norvegicus [24]) | other results |
| --- | --- | --- | --- | --- | --- | --- | --- | --- | --- | --- | --- |
| CN1CCc2cccc3c2[C@H]1Cc1ccc(O)c(O)c1-3 | inactive | inactive | inactive |  |  |  |  |  |  |  | Activity (Rattus norvegicus [1]): inactive; Activity (Rattus norvegicus [2]): Dose-dependent effect; Activity (Rattus norvegicus [3]): Dose-dependent effect; Activity (Rattus norvegicus [5]): Active; Activity (Rattus norvegicus [8]): Active; Activity (Rattus norvegicus [9]): Dose-dependent effect; inhibition (Rattus norvegicus [10]): Dose-dependent effect; Activity (Rattus norvegicus [11]): Active; Activity (Rattus norvegicus [12]): Active; Activity (Rattus norvegicus [13]): Active; Activity (Rattus norvegicus [14]): Active |
| CCCN1CCc2cccc3c2C1Cc1ccc(O)cc1-3 (stereo unspecified) | inactive | inactive | inactive | inactive | inactive | inactive | inactive | inactive | inactive |  | Activity (Rattus norvegicus [16]): Active; Activity (Rattus norvegicus [20]): Dose-dependent effect |
| CCCN1CCc2ccccc2C1Cc1ccc(O)cc1 (racemic) | inactive | inactive | inactive | inactive | inactive | inactive | inactive | inactive | inactive | inactive | Activity (Rattus norvegicus [23]): inactive |
| CCCN1CCc2cccc3c2[C@H]1Cc1ccc(O)c(O)c1-3 | inactive | inactive |  |  |  |  | inactive |  |  |  | Activity (Rattus norvegicus [25]): Active; Activity (Rattus norvegicus [26]): Active; Activity (Rattus norvegicus [2]): Dose-dependent effect; Activity (Rattus norvegicus [27]): Active; Activity (Rattus norvegicus [28]): Active; Activity (Rattus norvegicus [29]): Active; Activity (Rattus norvegicus [30]): Active; Activity (Rattus norvegicus [31]): Active; inhibition (Rattus norvegicus [10]): Dose-dependent effect; Activity (Rattus norvegicus [32]): inactive |
| CN1CCc2cccc3c2C1Cc1c(O)cccc1-3 (racemic) | inactive | inactive |  |  |  |  |  |  |  |  |  |
| CCCN1CCc2ccccc2C1Cc1ccc(O)c(O)c1 (racemic) | inactive | inactive | inactive | inactive | inactive | inactive | inactive | inactive | inactive | inactive | Activity (Rattus norvegicus [23]): inactive |
| CCCN1CCc2cccc3c2C1Cc1c(O)cccc1-3 (racemic) | inactive | inactive | inactive | inactive | inactive | inactive | inactive | inactive | inactive | inactive | Activity (Rattus norvegicus [16]): Active |
| NCCc1ccc(O)c(O)c1 | Active | Active |  |  |  |  |  |  |  |  | Activity (Rattus norvegicus [14]): inactive |

— ChEMBL document CHEMBL3244245, “Aporphines, 21. (1,2) Dopaminergic activity of aporphine and benzylisoquinoline derivatives. Synthesis of 8-hydroxyaporphines and 1-(hydroxybenzyl)-2-n-propyl-1,2,3,4-tetrahydroisoquinolines” (J Med Chem, 1977)
